Experimental data from ChEMBL document CHEMBL4602706, “Natural Product Evodiamine with Borate Trigger Unit: Discovery of Potent Antitumor Agents against Colon Cancer” (ACS Med Chem Lett, 2020).
Calls of active or inactive are those of the source. The rule behind the calls is not given here.

Experiments:
[1] = system: HCT-116; test: Antiproliferative activity against human HCT116 cells incubated for 72 hrs by CCK8 assay; type: functional, cell-based; conditions: Homo sapiens, HCT-116, 72 h; read-out: IC50
How it was run: (§1)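 HCT116, MCF-7 and A549 human cancer cell lines; antiproliferative activity read out by CCK8 assay. Evodiamine derivatives and camptothecin served as positive controls.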

[2] = system: MCF7; test: Antiproliferative activity against human MCF7 cells incubated for 72 hrs by CCK8 assay; type: functional, cell-based; conditions: Homo sapiens, MCF7, 72 h; read-out: IC50; how it was run: as §1
[3] = system: A549; test: Antiproliferative activity against human A549 cells incubated for 72 hrs by CCK8 assay; type: functional, cell-based; conditions: Homo sapiens, A549, 72 h; read-out: IC50; how it was run: as §1
[4] = target: T1, DNA topoisomerase 1 (Homo sapiens) (UniProt P11387); test: Inhibition of Top1 (unknown origin) at 500 uM using supercoiled pBR322 plasmid DNA as substrate incubated for 15 mins by PI staining based agarose gel electrophoresis analysis
T1 sequence (whole entry): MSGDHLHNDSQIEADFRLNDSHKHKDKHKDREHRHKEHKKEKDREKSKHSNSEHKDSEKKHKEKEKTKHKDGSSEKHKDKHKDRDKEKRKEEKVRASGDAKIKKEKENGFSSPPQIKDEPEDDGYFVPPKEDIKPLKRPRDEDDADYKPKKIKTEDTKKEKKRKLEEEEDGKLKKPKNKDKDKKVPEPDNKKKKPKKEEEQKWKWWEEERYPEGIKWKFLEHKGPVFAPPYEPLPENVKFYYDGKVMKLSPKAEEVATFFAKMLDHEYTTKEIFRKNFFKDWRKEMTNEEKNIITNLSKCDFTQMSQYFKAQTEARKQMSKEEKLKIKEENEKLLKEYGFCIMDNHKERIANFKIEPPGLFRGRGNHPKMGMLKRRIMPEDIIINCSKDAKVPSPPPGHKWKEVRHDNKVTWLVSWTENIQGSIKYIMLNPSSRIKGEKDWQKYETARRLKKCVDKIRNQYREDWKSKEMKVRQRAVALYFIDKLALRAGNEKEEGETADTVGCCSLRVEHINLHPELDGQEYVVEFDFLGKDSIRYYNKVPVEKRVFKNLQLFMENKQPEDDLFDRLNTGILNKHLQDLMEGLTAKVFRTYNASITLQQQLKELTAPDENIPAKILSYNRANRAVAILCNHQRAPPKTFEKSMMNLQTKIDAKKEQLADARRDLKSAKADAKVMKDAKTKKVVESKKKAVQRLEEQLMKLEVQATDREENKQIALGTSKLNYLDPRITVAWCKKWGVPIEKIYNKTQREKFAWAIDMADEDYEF
How it was run: (§2)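 Top1 inhibition tested at 500, 250 and 125 μM, and over 27.9 to 250 μM for selected compounds.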

[5] = target: T2, DNA topoisomerase II (Homo sapiens) (UniProt P11388+Q02880); test: Inhibition of Top2 (unknown origin) using supercoiled pBR322 plasmid as substrate incubated for 30 mins by PI staining based agarose gel electrophoresis analysis; type: protein assay
[6] = Drug metabolism in human HCT116 cells assessed as 3-Fluoro-10-hydroxy-14-methyl-8,13,13b,14-tetrahydro-7H-indolo[2',3':3,4]pyrido[2,1-b]quinazolin-5-one release by measuring retention time incubated for 8 hrs by UPLC-QTOF/MS analysis; type: ADME, cell-based; conditions: hct-116, 8 h
How it was run: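 Compounds incubated with HCT116 cells; culture media analysed by HPLC after 8, 48 and 72 h. Relative release rate taken from relative peak areas; parent and product identified by retention time.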

[7] = Metabolic stability in mouse liver microsomes assessed as half life at 1 uM preincubated with compound followed by NADPH addition measured upto 45 mins by LC-MS/MS analysis; type: ADME, Microsome
How it was run: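 In vitro stability in liver microsomes; terminal half-life determined.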

[8] = target: T1, DNA topoisomerase 1 (Homo sapiens); test: Inhibition of Top1 (unknown origin) at 125 uM using supercoiled pBR322 plasmid DNA as substrate incubated for 15 mins by PI staining based agarose gel electrophoresis analysis; how it was run: as §2
[9] = target: T2, DNA topoisomerase II (Homo sapiens); test: Inhibition of Top2 (unknown origin) at 50 uM using supercoiled pBR322 plasmid DNA as substrate incubated for 30 mins by PI staining based agarose gel electrophoresis analysis; type: protein assay

Row | IC50 [1] [µM] | IC50 [2] [µM] | IC50 [3] [µM] | inhibition [4] | inhibition [5] | half-life at 1 µM [7] [min] | inhibition [8] | inhibition [9] | SMILES | Retention_time [6] [min]
1 | 0.15 | 0.097 | 0.12 |  |  |  |  |  | CN1c2ccc(F)cc2C(=O)N2CCc3c([nH]c4ccc(OCc5ccc(B6OC(C)(C)C(C)(C)O6)cc5)cc34)C21 (centres undefined) | 
2 | 0.52 | 1.58 | 7.2 |  |  |  |  |  | CN1c2ccccc2C(=O)N2CCc3c(n(C(=O)OC(C)(C)C)c4ccc(OCc5ccc(B(O)O)cc5)cc34)C21 (centres undefined) | 
3 | 2.17 | 7.85 | 2.23 |  |  |  |  |  | CN1c2ccc(F)cc2C(=O)N2CCc3c(n(C(=O)OC(C)(C)C)c4ccc(OCc5ccc(B6OC(C)(C)C(C)(C)O6)cc5)cc34)C21 (centres undefined) | 
4 | 0.069 | 0.16 | 0.1 | Active |  |  |  |  | CN1c2ccccc2C(=O)N2CCc3c([nH]c4ccc(B(O)O)cc34)C21 (centres undefined) | 
5 |  |  |  |  | Active |  |  |  | COc1cc([C@@H]2c3cc4c(cc3[C@@H](O[C@@H]3O[C@@H]5CO[C@@H](C)O[C@H]5[C@H](O)[C@H]3O)[C@H]3COC(=O)[C@H]23)OCO4)cc(OC)c1O | 
6 | 0.055 | 0.27 | 0.084 | Active |  |  |  |  | CN1c2ccccc2C(=O)N2CCc3c([nH]c4ccc(O)cc34)C21 (centres undefined) | 
7 | 4.91 | 2.39 | 2.13 |  |  |  |  |  | CN1c2ccc(F)cc2C(=O)N2CCc3c(n(C(=O)OC(C)(C)C)c4ccc(OCc5ccc(B(O)O)cc5)cc34)C21 (centres undefined) | 
8 | 0.027 | 0.031 | 0.029 | Active |  | 3.69 |  |  | CN1c2ccc(F)cc2C(=O)N2CCc3c([nH]c4ccc(O)cc34)C21 (centres undefined) | 7.3
9 | 0.083 | 0.059 | 0.073 | Active | Active |  | Active |  | CN1c2ccc(F)cc2C(=O)N2CCc3c([nH]c4ccc(OCc5ccc(B(O)O)cc5)cc34)C21 (centres undefined) | 
10 | 0.065 | 0.086 | 0.1 | Active |  |  | Active | Active | CN1c2ccccc2C(=O)N2CCc3c([nH]c4ccc(OC(=O)OCc5ccc(B6OC(C)(C)C(C)(C)O6)cc5)cc34)C21 (centres undefined) | 
